Experimental findings from ChEMBL document CHEMBL2331137, “Scopoletin and scopolin isolated from Artemisia iwayomogi suppress differentiation of osteoclastic macrophage RAW 264.7 cells by scavenging reactive oxygen species” (J Nat Prod, 2013) are described below.

Each structure is given as a SMILES string. Active and inactive are the calls of the source. The calls are words filed in the database; no cut-off is given here.

Series [1] in a line: Antioxidant activity assessed as reduction of Cu2+ to Cu+ measured as copper (I) level at 1 uM measured for 1 hr. The format is functional. The procedure, abridged:
(§1)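 Copper-reducing assay: compounds in ethanol mixed with 0.5 mM CuCl2 and 0.75 mM neocuproine (Cu+ chelator) in 10 mM phosphate buffer. Absorbance at 454 nm read for 1 h; reducing capacity expressed in μM. Trolox as reference; mean ± SD of three experiments.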

Series [2] can be described thus: Antioxidant activity assessed as trolox equivalents of peroxyl radical scavenging activity at 1 uM by ORAC assay. The format is functional. Put shortly: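 ORAC: fluorescein (40 nM final) exposed to AAPH (20 mM final) as peroxyl radical source, fluorescence recorded every 2 min relative to the initial reading. Net area under the decay curve versus blank computed and expressed as Trolox equivalents, with Trolox at 1 μM as reference; three experiments.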

Series [3] deals with RAW264.7. The series can be described thus: Cytotoxicity against mouse RAW264.7 cells at 1 to 10 uM for 5 days by MTT assay. The format is cell-based. The settings on record: raw264.7, 120 h. The procedure, abridged:
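MTT assay: RAW 264.7 cells (2 × 10^4 cells/mL) in DMEM with 10% FBS at 37 °C, 5% CO2, treated with 1–10 μM samples for 5 days. MTT then added for 1 h at 37 °C, formazan dissolved in DMSO, A570 read; percentage proliferation calculated.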
On the technique in general: Tetrazolium dyes change colour on reduction, which living cells bring about.

The test system of series [4] is RAW264.7. The series can be described thus: Inhibition of RANKL-induced superoxide anion level in mouse RAW264.7 cells at 10 uM by DHE fluorescence intensity assay (reference value: 176.7%); values are per cent of control.
Series [5] concerns HepG2. The series can be described thus: Antioxidant activity against H2O2-induced intracellular oxidative stress in human HepG2 cells assessed as DCF fluorescence intensity at 1 to 10 uM. Type of series: functional, cell-based. The procedure, abridged:
(§2)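 HepG2 cells cultured 24 h in DMEM, then given compounds (1–10 μM, in DMSO) for 30 min and washed. Stress induced in HBSS with 60 μM AAPH or 1 mM H2O2 for 30 min. DCFH-DA added at 40 μM final, 30 min at 37 °C in the dark; DCF read at Ex 485/Em 535 nm. Trolox 10 μM as reference; % of untreated cells, n = 3.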

Series [6] concerns RAW264.7. As to the kind of experiment: Inhibition of RANKL-induced ROS generation in mouse RAW264.7 cells at 10 uM by DCF fluorescence intensity assay (reference value: 143.7%); values are per cent of control.
The test system of series [7] is HepG2. As to the kind of experiment: Antioxidant activity against […]-induced intracellular oxidative stress in human HepG2 cells assessed as DCF fluorescence intensity at 1 to 10 uM. Type of series: functional, cell-based. Put shortly: as §2
Series [8] deals with RAW264.7. As to the kind of experiment: Inhibition of hydrogen peroxide level in RANKL-treated mouse RAW264.7 cells at 10 uM by DHR fluorescence intensity assay. Type of series: functional, cell-based.
For series [9], the system named is RAW264.7. The series can be described thus: Antiosteoporotic activity in mouse RAW264.7 cells assessed as inhibition of RANKL-induced osteoclastogenesis measured as reduction in TRAP number for 5 days by light microscopy. Type of series: functional, cell-based. Put shortly: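 RAW 264.7 cells seeded at 3 × 10^4/well and given test samples in differentiation medium with 50 ng/mL RANKL, changed every 2 days, for 5 days. Cells fixed in 3.5% formaldehyde 10 min and stained 1 h at 37 °C with a leukocyte acid phosphatase kit. TRAP-positive cells with ≥3 nuclei counted by light microscopy. Expressed as % of RANKL-treated cells; mean ± SD, n = 3.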

In series [10] the test system is RAW264.7. As to the kind of experiment: Antiosteoporotic activity in mouse RAW264.7 cells assessed as inhibition of RANKL-induced osteoclastogenesis measured as reduction in TRAP activity for 5 days by ELISA. The format is functional, cell-based. The procedure, abridged: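 RAW 264.7 cells differentiated 5 days with 50 ng/mL RANKL plus test samples, medium changed every 2 days. Cells then washed with ice-cold PBS, fixed in 3.5% formaldehyde (10 min) and ethanol–acetone 1:1 (1 min). They were incubated 1 h in 50 mM citrate pH 4.5 with 10 mM sodium tartrate and 6 mM PNPP, stopped in 0.1 N NaOH, A405. Expressed as % of untreated control; n = 3.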
(ELISA stands for enzyme-linked immunosorbent assay.)

The nature of series [11]: Antioxidant activity assessed as reduction of Cu2+ to Cu+ measured as copper (I) level at 10 uM measured for 1 hr (reference value: 2.1 uM). Type of series: functional. Put shortly: as §1

For the compound `Cc1c(C)c2c(c(C)c1O)CCC(C)(C(=O)O)O2` (stereo not given), in [1], the Activity came out at 1.5 µM.

Take `COc1cc2ccc(=O)oc2cc1O` [SCOPOLETIN]: the Activity was 3.3 equiv in series [2] and “Non-toxic” in series [3]. Moreover, the level, % of control at 10 µM in [4] stood at 158%; in series [6], 132%. In addition, the outcome in series [5], in series [1] and in series [7] was Active. For the same compound, the inhibition entry in series [8] was “inactive”. Further, the inhibition entry in series [9] and in series [10] was “Dose-dependent effect” in each case.

Turning to `COc1cc2ccc(=O)oc2cc1O[C@@H]1O[C@H](CO)[C@@H](O)[C@H](O)[C@H]1O` [SCOPOLIN], the Activity in [2] is 0.4 equiv; in series [3] it was “Non-toxic”. Moreover, the values for the level, % of control at 10 µM in series [4] and in [6] were 149% and 127%, respectively. In addition, the outcome in series [11] was inactive. In series [5], the outcome was Active. In [8], the inhibition result was “inactive”. The inhibition result in [9] and in [10] was “Dose-dependent effect” in each case.
